# From PubChem BioAssay
# NPR2 activator: GC-B (human) receptor activation. P20594. HEK293-GC-B cells, CNP EC30, cGMP TR-FRET; 0% at EC30 CNP, 100% saturating CNP. activation, % at 10 µM. 370,000 compounds, 0.11% hits. AID 1920062;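 active = activation at 10 µM reaching about 35% in either raw or pattern-adjusted values, limit read from the data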
# Target sequence (P20594 whole entry, looked up): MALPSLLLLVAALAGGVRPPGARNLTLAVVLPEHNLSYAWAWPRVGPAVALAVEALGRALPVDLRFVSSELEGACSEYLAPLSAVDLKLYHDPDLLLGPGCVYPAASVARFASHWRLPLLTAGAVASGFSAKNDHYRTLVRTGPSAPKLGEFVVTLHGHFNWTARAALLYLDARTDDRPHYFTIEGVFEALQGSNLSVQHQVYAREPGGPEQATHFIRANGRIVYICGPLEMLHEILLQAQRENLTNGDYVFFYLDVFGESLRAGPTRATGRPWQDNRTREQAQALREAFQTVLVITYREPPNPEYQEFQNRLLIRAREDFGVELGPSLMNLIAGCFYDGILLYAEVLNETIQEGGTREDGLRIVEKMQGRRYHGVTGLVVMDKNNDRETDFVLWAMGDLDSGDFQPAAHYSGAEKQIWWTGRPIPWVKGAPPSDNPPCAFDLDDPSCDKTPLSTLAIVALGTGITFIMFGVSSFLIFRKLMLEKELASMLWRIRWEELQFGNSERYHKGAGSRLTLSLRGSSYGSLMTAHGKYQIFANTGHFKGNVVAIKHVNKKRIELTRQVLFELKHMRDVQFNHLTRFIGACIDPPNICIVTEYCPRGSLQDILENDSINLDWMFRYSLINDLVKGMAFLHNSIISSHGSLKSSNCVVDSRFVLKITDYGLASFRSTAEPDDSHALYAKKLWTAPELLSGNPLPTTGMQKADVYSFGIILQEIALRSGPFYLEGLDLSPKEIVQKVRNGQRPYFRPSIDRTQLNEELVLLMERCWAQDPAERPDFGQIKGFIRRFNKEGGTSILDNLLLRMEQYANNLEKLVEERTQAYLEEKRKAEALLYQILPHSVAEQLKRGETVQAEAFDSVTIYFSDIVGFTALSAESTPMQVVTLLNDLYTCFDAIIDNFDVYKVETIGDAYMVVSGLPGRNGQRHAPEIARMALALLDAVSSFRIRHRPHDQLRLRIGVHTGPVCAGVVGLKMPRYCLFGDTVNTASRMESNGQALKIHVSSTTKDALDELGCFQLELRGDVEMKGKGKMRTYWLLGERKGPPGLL
# Hep lipid drop: hepatic lipid droplet formation modulation; AID 1656; 240,000 compounds, 0.4% hits; AML12 mouse hepatocytes, oleate lipid droplets, BODIPY imaging; inhibition, % at 6.5 µM;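 active = lipid droplet intensity inhibited by at least 50%, with more than 500 cells counted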
#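 Assay system: AML12 mouse liver cells | Compound dosing: One dose, 6.5 µM compound | Read-out basis: Droplet intensity reduction, % inhibition | Measured by: Fluorescence imaging, 20x objective, two fields per well | Schedule: Overnight treatment with compound plus oleate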
# JMJD2C inh: human JMJD2C demethylase inhibition | Q9H3R0 | GST-JMJD2C(1-420) H3K9me3 demethylation, DELFIA europium | inhibition, % at 2.35 µM | 330,000 compounds, 0.069% hits | AID 2099;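 active = more than half of a compound's replicate wells show inhibition beyond 50%, single wells judged on their own value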;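 also: signal counts dimethyl H3K9 product captured on neutravidin plate; 0% = median of DMSO wells and 100% = 0.3 times that DMSO median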
# aDG glyco up: alpha-DG glycosylation activation; Pro5-aDG cells, alpha-DG glycosylation AlphaScreen (IIH6); 0% Pro5, 100% B10-LARGE cell signal; activation, % at 10 µM; 360,000 compounds, 0.22% hits; AID 624168;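 active = activation of at least 8% versus controls, or a plate z-score of at least 8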;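 also: Pro5 are CHO cells carrying HIG-tagged alpha-DG that lacks glycosylation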
# NPR1 activator: GC-A (human) enzyme activation. HEK293 GC-A cells, cGMP TR-FRET, EC30 ANP; 0% at EC30 ANP, 100% saturating ANP. P16066. 370,000 compounds, 0.14% hits. activation, % at 10 µM; in the data active = activation above about 40%
# GRIN3A LBD mod: modulators (binders) of human NR3A ligand-binding domain; NR3A LBD differential scanning fluorimetry, Tm shift; 0% = protein alone, 100% = glycine-bound protein; 340,000 compounds, 2.5% hits; Tm shift relative to glycine control, % at 25 µM;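 active = melting temperature shift of at least 10% of the positive control shift, at one fixed dose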
# * marks the source's active call; other numbers are inactive results; ? = inconclusive; · = no result given. The list is not random: actives were taken first. Their share in the collection is about 3%.
SMILES,NPR2 activator,Hep lipid drop,JMJD2C inh,aDG glyco up,NPR1 activator,GRIN3A LBD mod
CN(C)S(=O)(=O)c1ccc(C(=O)Nc2nc(-c3ccccc3)c(C(=O)c3ccccc3)s2)cc1,3.2,-9.4,-13.2,-0.4,-2.2,22.2*
O=C(N/N=C/c1ccco1)c1cc(-c2ccc(Cl)s2)[nH]n1,3.4,-33.6,-1.6,-0.2,26.2,-13.7
CN(CCc1ccccc1)C(=O)c1ccc(NC(=O)Cc2cccc(NC(=O)C3CCN(S(=O)(=O)c4cccc([N+](=O)[O-])c4)CC3)c2)cc1,2.4,·,·,0.0,1.4,10.0*
Cc1ccc(S(=O)(=O)Nc2ccc3c(c2)C(=O)N([C@H](C)CO)C[C@H](C)[C@@H](CN(C)Cc2ccc(-c4ccccc4)cc2)O3)cc1,·,·,56.4*,1.4,·,-2.0
Cc1ccc(S(=O)(=O)Nc2ccccc2C(=O)Nc2nc(-c3ccc(F)cc3)cs2)cc1,-2.1,-61.7,13.7,0.6,3.2,31.1*
CC1=NN(C(N)=S)C(=O)C1N=Nc1ccc(Cl)cc1Cl (stereo unspecified),-1.1,-8.8,23.1,-0.1,0.8,10.9*
CCOc1cc(/C=C2\SC(=S)N(Nc3ccccc3)C2=O)ccc1O,4.7,·,-1.1,0.1,0.3,5.1
CCCCNC(=O)N1CCCC1C(=O)Nc1cccc(OC)c1 (stereo unspecified),7.0,·,·,·,-1.0,·
O=C1/C(=C/c2ccc(Br)cc2)Oc2cc(O)ccc21,1.4,-6.2,-18.3,-0.1,15.3,15.9*
Clc1ncnc2c1oc1ccccc12,34.0,-7.1,-9.6,0.5,53.2*,-1.6
Cc1c(C(=O)Nc2ccc(C(F)(F)F)cc2)sc2ncn(CC(=O)N3CCN(c4ccccn4)CC3)c(=O)c12,-1.6,-18.0,5.3,0.3,3.3,22.6*
CCCCC1(C)OC(=O)C(=Cc2ccc(N(CC)CC)cc2)C(=O)O1 (stereo unspecified),0.9,·,3.0,-0.3,3.4,3.2
O=C(Cn1nnc(N2CCOCC2)n1)NN=Cc1ccccc1Cl,-3.2,·,·,·,-1.9,·
CCCn1c(N)c(C(=O)CSc2nc(C)nc3sc(C)c(C)c23)c(=O)[nH]c1=O,-0.9,·,-6.3,0.2,40.7*,1.3
COc1ccc(-c2csc(/C(C#N)=C\c3ccc(OC)c([N+](=O)[O-])c3)n2)cc1,-2.4,17.0,4.0,0.3,5.7,32.6*
CC1CCCCC1NC(=O)CCCn1c(=S)[nH]c2ccsc2c1=O (stereo unspecified),-1.1,17.9,4.8,-0.1,-1.6,1.4
Nc1cc(-c2ccncc2)c[nH]c1=O,9.8,17.8,?,-0.1,-1.2,12.9*
COc1cc(/C=C2\SC(=S)N(Nc3ccccc3)C2=O)ccc1O,-6.6,-11.1,12.7,-0.1,1.4,11.1*
OC(c1ccccc1)(c1ccccc1)C1CCN(CCCNc2ccccc2F)CC1,-10.7,·,·,·,-16.9,·
COc1cc(C(=O)N/N=C/c2ccc(OC(=O)c3cccc(C)c3)cc2)ccc1O,-4.0,-1.3,3.5,0.2,0.8,22.2*
O=C(NCCCc1ccccc1)OC1CCC12CCC(c1ccccc1)CC2 (stereo unspecified),3.4,·,·,·,7.1,·
CCCN(CCC)CCc1cccc2c1CC(=O)N2,10.6,·,·,·,3.0,·
N=C1N(C(=O)OCc2ccccc2)/C(=C\C2=CCCCC2)C(Cc2ccccc2)N1Cc1ccccc1 (stereo unspecified),6.2,·,·,·,-6.1,·
COc1ccc(C2(C)NC(=O)NC2=O)cc1OC (stereo unspecified),2.4,-1.1,-12.6,0.0,-0.5,1.6
CCO[C@@H]1OC(C(=O)N2CCN(Cc3ccccc3)CC2)=C[C@H](c2cn(C(C)=O)c3ccccc23)[C@H]1CCCO,-1.2,-7.7,12.0,-0.2,-4.7,11.5*
SMILES,NPR2 activator,Hep lipid drop,JMJD2C inh,aDG glyco up,NPR1 activator,GRIN3A LBD mod
CC(C)N1CCC1(C)C(=O)Nc1cccc(C#N)c1 (stereo unspecified),2.2,·,·,-0.1,1.4,·
CCc1nc2ccc(C(=O)NCc3cccs3)cn2c1N(C)Cc1nccs1,1.9,·,·,-0.3,9.4,·
Fc1cccc2sc(Nc3nc4cc5c(cc4s3)OCO5)nc12,-6.6,17.7,1.9,1.1,-0.6,5.3
Cc1cccc(NC(=O)c2ccc([N+](=O)[O-])s2)n1,-5.2,-2.4,3.1,7.2*,-1.3,6.6
Cc1ccc(-c2cc(C(=O)N/N=C/C(Br)=C/c3ccccc3)n[nH]2)o1,0.3,1.7,22.0,-0.1,-9.2,29.0*
N#Cc1ccccc1NC(=O)c1ccccc1OCC(=O)Nc1ccc2c(c1)oc1ccccc12,-5.8,·,-4.8,0.2,-3.3,23.0*
CCN(CC)c1ccc(N=Cc2ccc(N(CC)CC)cc2O)cc1,-7.5,-1.1,5.3,0.1,2.9,0.0
CCOC(=O)c1c(-c2ccccc2)csc1NC(=O)/C(C#N)=C/c1ccc(O)c(OC)c1,-6.4,3.9,6.8,-0.1,1.2,26.5*
CC(C)(C)c1cc(C(=O)N/N=C/c2ccncc2)n[nH]1,-0.9,-6.7,6.0,-0.4,-2.3,467.9*
Cc1cc(=O)[nH]c2cc(O)ccc12,6.4,7.1,2.9,-0.1,1.0,-1.2
CCc1ccc(C(=O)CSc2n[nH]c(-c3ccncc3)n2)cc1,-0.2,-2.3,8.6,-0.2,-1.9,-18.3
CSCCC(NC(=O)c1cc(C)oc1C)C(=O)O (stereo unspecified),2.3,8.8,10.2,-0.2,8.4,1.1
CC(=O)Nc1ccc(NC(=O)c2ccc(COc3ccccc3Br)o2)cc1,2.8,-2.7,3.6,0.0,1.9,22.9*
COc1cccc(CNC(=O)c2ccccc2NC(=O)C2=C(C)OCCS2)c1,8.3,-18.1,-6.7,0.2,7.0,-1.6
COc1cc(N2CCCC2)c(OC)cc1/C=C(/C#N)c1ccc(Br)cc1,0.1,2.3,-4.2,-0.7,-3.8,-2.7
Nc1[nH]c(C(=O)c2ccc(Br)cc2)c(-c2ccncc2)c1C(=O)NCCc1c[nH]c2ccccc12,-9.2,·,·,·,-14.6,·
Cc1ccc(Cl)cc1N1CCN(CC(=O)NC2CCCc3ccccc32)CC1 (stereo unspecified),0.1,-1.7,-5.7,0.1,-1.0,10.0*
COc1ccc(-n2c(=S)[nH]c3cc(C(=O)Nc4ccc(C)c(F)c4)ccc3c2=O)c(OC)c1,-1.8,-9.9,-8.3,0.5,-12.4,13.3*
